{
  "source": "paper PMC11224971",
  "about": "(The Oncologist, 2024)",
  "format_in_all_cases": "in vivo, human",
  "key": {"[1]": {"tested_on": "relapsed or refractory advanced solid tumors harboring deleterious genetic alterations in the DDR pathway", "test": "NCI-COG Pediatric MATCH phase II subprotocol", "conditions": "135 mg/m^2/dose BID oral", "how_it_was_run": "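Relapsed/refractory pediatric solid tumors (incl. CNS, non-Hodgkin lymphoma, histiocytosis) assigned by centralized tumor sequencing showing a deleterious BRCA1/2, RAD51C/D or ATM alteration, without germline subtraction or LOH analysis. Oral tablets 135 mg/m²/dose (max 225 mg/dose) twice daily, given continuously in 28-day cycles. Primary endpoint was objective response.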"}, "[2]": {"test": "Pediatric MATCH arm H: safety and tolerability"}, "[3]": {"test": "Steady-state pharmacokinetics in plasma, cycle 1 day 8", "how_it_was_run": "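Plasma was sampled at steady state on cycle 1, day 8, after oral 135 mg/m²/dose BID. AUCSS was calculated by linear trapezoidal approximation through the day-8 24-hour dosing interval. The 24 h concentration was assumed equal to the predose concentration. CLSS was calculated as dose/AUCSS. Cmax, Tmax and t½ were also reported.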"}},
  "data": [
    {"smiles": "O=C(c1cc(Cc2n[nH]c(=O)c3ccccc23)ccc1F)N1CCN(C(=O)C2CC2)CC1", "note": "[Olaparib]", "values": [
      {"measurement": "Objective response (complete + partial response)", "setting": "[1]; 6 patients enrolled", "value": "no responses"},
      {"measurement": "Median duration assessments, OS", "setting": "[1]; 6 patients, 95% CI: 0.8-NA", "value": "2.5 months (95% CI: 0.8-NA)"},
      {"measurement": "Median duration assessments, PFS", "setting": "[1]; Kaplan-Meier, 6 patients, 95% CI: 0.4-NA", "value": "1.5 months (95% CI: 0.4-NA)"},
      {"measurement": "Response assessment, PD (number of patients, %)", "setting": "[1]; RECIST 1.1, 6 patients evaluated for efficacy", "value": "3 (50%)"},
      {"measurement": "Dose-limiting toxicities", "setting": "[2]; 2 patients evaluable for DLT, cycle 1, 135 mg/m^2/dose BID", "value": "no dose-limiting toxicities"},
      {"measurement": "Hematologic toxicity (overall)", "setting": "[2]; 6 patients evaluable for toxicity, 135 mg/m^2/dose BID", "value": "Minimal hematologic toxicity"},
      {"measurement": "Patients with grade 1/2 anemia", "setting": "[2]; number of patients, 6 evaluable for toxicity", "value": 3},
      {"measurement": "Allergic reaction leading to removal from study", "setting": "[2]; one patient (biallelic tumor loss of ATM), first dose, recurring upon rechallenge", "value": "acute allergic reaction (hives)"},
      {"measurement": "Clearance at steady state, mean ± SD", "setting": "[3]; dose/AUCSS, dose level 1, 135 mg/m^2 BID oral tablet, n = 3", "value": "4.1 ± 3.6", "unit": "L/h/m^2"},
      {"measurement": "AUC(0-t)", "setting": "[3]; human, plasma, po, 135 mg/m2", "value": "48800 ± 27800", "unit": "ng·h/mL"},
      {"measurement": "Cmax", "setting": "[3]; human, plasma, po, 135 mg/m2", "value": "7500 ± 2700", "unit": "ng/mL"},
      {"measurement": "Tmax", "setting": "[3]; human, plasma, po, 135 mg/m2", "value": "1 to 4", "unit": "h"},
      {"measurement": "half-life", "setting": "[3]; human, plasma, po, 135 mg/m2", "value": "5.6 ± 4.6", "unit": "h"}
    ]}
  ]
}
